In brackets after ≈: the same amount, converted by molar mass. Activity calls are given as the source filed them. The rule behind the calls is not given here.
Key:
Pseudomonas aeruginosa = assay: Antibacterial activity against Pseudomonas aeruginosa ATCC 27853 after 16 to 20 hrs by two fold serial dilution method; assay type: functional
Outline: (§1)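 MIC as lowest concentration giving complete inhibition of growth after 20 h; at least three independent experiments, each in duplicate.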

Staphylococcus aureus [1] = assay: Antibacterial activity against methicillin-resistant Staphylococcus aureus ATCC 33591 after 16 to 20 hrs by two fold serial dilution method; assay type: functional
Outline: (§2)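 Broth MIC: the lowest concentration giving complete growth inhibition after 20 h. Run at least three times, in duplicate each time.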

[2] = tested on: Staphylococcus epidermidis; assay: Antibacterial activity against methicillin-resistant Staphylococcus epidermidis RP62A after 16 to 20 hrs by two fold serial dilution method; assay type: functional; outline: as §2
Escherichia coli = assay: Antibacterial activity against Escherichia coli ATCC 25922 after 16 to 20 hrs by two fold serial dilution method; assay type: functional; outline: as §1
Klebsiella pneumoniae = assay: Antibacterial activity against Klebsiella pneumoniae ATCC 13383 after 16 to 20 hrs by two fold serial dilution method; assay type: functional; outline: as §1
Enterococcus faecalis = assay: Antibacterial activity against vancomycin resistant Enterococcus faecalis ATCC 700802 after 16 to 20 hrs by two fold serial dilution method; assay type: functional; outline: as §2
[3] = Cytotoxicity against human HK2 cells assessed as cell viability after 24 hrs by MTT assay; assay type: toxicity, cell-based, HK-2
Outline: (§3)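 Cells seeded at 5×10^4 per well and left 12 h, then exposed 24 h to compound at 100, 50, 25, 12.5 or 6.25 μg/mL diluted in medium. Medium replaced, MTT added for 4 h, solubilized 12 h at 37 °C, A550 read; viability % = (A − Ablank)/(Acontrol − Ablank) × 100. Run at least three times.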

[4] = Hemolytic activity in human RBC after 1 hr; assay type: ADME, cell-based, Erythrocyte; conditions: human red blood cells
Outline: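 Fresh K2EDTA human RBCs, PBS-washed, as 5% v/v suspension mixed 1:1 with compound dilutions, 37 °C for 1 h. Supernatant after centrifugation diluted in PBS, A540 read. % hemolysis relative to 2% Triton X-100 (positive) and PBS (negative). At least three runs, each in duplicate.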

[5] = Cytotoxicity against human K562 cells assessed as cell viability after 24 hrs by MTT assay; assay type: toxicity, cell-based; outline: as §3
[6] = Cytotoxicity against human HK2 cells assessed as cell viability at 25 ug/ml after 24 hrs by MTT assay; assay type: toxicity, cell-based; conditions: hk-2, 24 h; outline: as §3
[7] = Cytotoxicity against human K562 cells assessed as cell viability at 25 ug/ml after 24 hrs by MTT assay; assay type: toxicity, cell-based; conditions: k562, 24 h; outline: as §3
Staphylococcus aureus [8] = assay: Bactericidal activity against methicillin-resistant Staphylococcus aureus ATCC 33591 assessed as disruption of bacterial membrane at 25 ug/ml after 2 hrs by DAPI staining based fluorescence microscopy; assay type: functional
Outline: (§4)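 Mid-log MRSA was exposed to compound at 37 °C for 2 h, pelleted and washed three times in PBS. Cells were stained sequentially with PI (5 µg/mL) and DAPI (10 µg/mL), 15 min each on ice in the dark. Imaged with a 100× oil objective; DAPI channel 460 nm, PI channel 620 nm.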

Staphylococcus aureus [9] = assay: Bactericidal activity against methicillin-resistant Staphylococcus aureus ATCC 33591 for 10 mins to 2 hrs by time kill assay; assay type: functional
Outline: (§5)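 MRSA grown to mid-log in TSB was diluted to 10^6 CFU/mL. […] Samples were diluted 10^2–10^4-fold and plated on TSB agar. CFU were counted after overnight incubation at 37 °C and plotted against time.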

Staphylococcus aureus [10] = assay: Bactericidal activity against methicillin-resistant Staphylococcus aureus ATCC 33591 at 25 to 50 ug/ml for 10 mins to 2 hrs by time kill assay; assay type: functional; outline: as §5
Staphylococcus aureus [11] = assay: Antibacterial activity against methicillin-resistant Staphylococcus aureus ATCC 33591 at 0.5 times MIC after 14 passages; assay type: functional
Outline: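 Resistance passaging: the starting MIC was measured as in the MIC assay. Bacteria from the 1/2 MIC well seeded the next day's assay. Repeated daily for 14 passages.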

Staphylococcus aureus [12] = assay: Bactericidal activity against methicillin-resistant Staphylococcus aureus ATCC 33591 assessed as disruption of bacterial membrane at 25 ug/ml after 2 hrs by propidium iodide staining based fluorescence microscopy; assay type: functional; outline: as §4

Compound | MIC (Pseudomonas aeruginosa) [µg/mL] | MIC (Staphylococcus aureus [1]) [µg/mL] | MIC [2] [µg/mL] | MIC (Escherichia coli) [µg/mL] | MIC (Klebsiella pneumoniae) [µg/mL] | MIC (Enterococcus faecalis) [µg/mL] | IC50 at 24 h [3] [µg/mL] | HC50 at 1 h [4] [µg/mL] | IC50 at 24 h [5] [µg/mL] | Activity [6] | Activity [7] | Activity (Staphylococcus aureus [8]) | Activity (Staphylococcus aureus [9]) | Activity (Staphylococcus aureus [10]) | Activity (Staphylococcus aureus [11]) | Activity (Staphylococcus aureus [12])
CCCCCCCCCC(=O)N[C@@H](Cc1c[nH]c2ccccc12)C(=O)N[C@@H](CC(N)=O)C(=O)N[C@@H](CC(=O)O)C(=O)N[C@@H]1C(=O)NCC(=O)N[C@@H](CCCN)C(=O)N[C@@H](CC(=O)O)C(=O)N[C@H](C)C(=O)N[C@@H](CC(=O)O)C(=O)NCC(=O)N[C@H](CO)C(=O)N[C@@H]([C@H](C)CC(=O)O)C(=O)N[C@@H](CC(=O)c2ccccc2N)C(=O)O[C@@H]1C [DAPTOMYCIN] | > 50 | 0.5 (≈ 0.309 µM) | 0.5 (≈ 0.309 µM) | > 50 | > 50 | 1 (≈ 0.617 µM) | – | – | – | – | – | – | – | – | – | –
N=C(N)NCCC[C@H](N)C(=O)N[C@@H](Cc1ccccc1)CN(CC(=O)NCc1cccc2ccccc12)C(=O)c1ccc2ccccc2c1 | 25 (≈ 38 µM) | 25 (≈ 38 µM) | 12.5 (≈ 19 µM) | 50 (≈ 76 µM) | 25 (≈ 38 µM) | 25 (≈ 38 µM) | > 100 | 300 | > 100 | – | – | – | – | – | – | –
NCCCC[C@H](N)C(=O)N[C@@H](Cc1ccccc1)CN(CC(=O)NCc1cccc2ccccc12)C(=O)c1ccc2ccccc2c1 | 12.5 (≈ 19.8 µM) | 25 (≈ 39.7 µM) | 12.5 (≈ 19.8 µM) | 25 (≈ 39.7 µM) | 25 (≈ 39.7 µM) | 25 (≈ 39.7 µM) | – | 290 | – | Non-Toxic | Non-Toxic | – | – | – | – | –
NCCCC[C@H](N)CN(CC(=O)NCc1cccc2ccccc12)C(=O)c1ccc2ccccc2c1 | 6 (≈ 12.4 µM) | 25 (≈ 51.8 µM) | 25 (≈ 51.8 µM) | 25 (≈ 51.8 µM) | 25 (≈ 51.8 µM) | 25 (≈ 51.8 µM) | – | – | – | – | – | – | – | – | – | –
NCCCC[C@@H](CN(CC(=O)NCc1cccc2ccccc12)C(=O)c1ccc2ccccc2c1)NC(=O)[C@@H](N)CCCCN | > 50 | > 50 | > 50 | > 50 | > 50 | > 50 | – | – | – | – | – | – | – | – | – | –
NCCCC[C@H](NC(=O)[C@@H](N)CCCCN)C(=O)N[C@@H](Cc1ccccc1)CN(CC(=O)NCC12CC3CC(CC(C3)C1)C2)C(=O)CC12CC3CC(CC(C3)C1)C2 | 6.25 (≈ 7.93 µM) | 1.56 (≈ 1.98 µM) | 3.12 (≈ 3.96 µM) | 6.25 (≈ 7.93 µM) | > 25 | 6.25 (≈ 7.93 µM) | – | 280 | – | Non-Toxic | Non-Toxic | Active | Dose-dependent effect | Active | Active | Active
NCCCC[C@@H](CN(CC(=O)NCc1cccc2ccccc12)C(=O)CCCN)NC(=O)c1ccc2ccccc2c1 | > 50 | 25 (≈ 44 µM) | 25 (≈ 44 µM) | > 50 | > 50 | 25 (≈ 44 µM) | – | – | – | – | – | – | – | – | – | –
COLISTIN | 1 | > 50 | > 50 | 0.5 | 0.5 | > 50 | – | – | – | – | – | – | – | – | – | –
N=C(N)NCCC[C@H](N)C(=O)N[C@@H](CCCCN)C(=O)N[C@@H](Cc1ccccc1)CN(CC(=O)NCC12CC3CC(CC(C3)C1)C2)C(=O)CC12CC3CC(CC(C3)C1)C2 | 6.25 (≈ 7.66 µM) | 3.12 (≈ 3.82 µM) | 3.12 (≈ 3.82 µM) | 6.25 (≈ 7.66 µM) | > 25 | 6.25 (≈ 7.66 µM) | – | 250 | – | Non-Toxic | Non-Toxic | – | – | – | – | –
NCCCC[C@@H](CN(CC(=O)NCc1cccc2ccccc12)C(=O)CC12CC3CC(CC(C3)C1)C2)NC(=O)[C@@H](N)CCCCN | > 50 | > 50 | > 50 | > 50 | > 50 | > 50 | – | – | – | – | – | – | – | – | – | –
NCCCC[C@H](N)C(=O)N[C@@H](Cc1ccccc1)CN(CC(=O)NCc1cc(C(F)(F)F)cc(C(F)(F)F)c1)C(=O)CC12CC3CC(CC(C3)C1)C2 | 6.25 (≈ 8.47 µM) | 3.12 (≈ 4.23 µM) | 3.12 (≈ 4.23 µM) | 3.12 (≈ 4.23 µM) | 6.25 (≈ 8.47 µM) | 6.25 (≈ 8.47 µM) | – | 210 | – | Non-Toxic | Non-Toxic | – | – | – | – | –
NCCCC[C@H](NC(=O)[C@@H](N)CCCN)C(=O)N[C@@H](Cc1ccccc1)CN(CC(=O)NCC12CC3CC(CC(C3)C1)C2)C(=O)CC12CC3CC(CC(C3)C1)C2 | 6.25 (≈ 8.07 µM) | 3.12 (≈ 4.03 µM) | 3.12 (≈ 4.03 µM) | 6.25 (≈ 8.07 µM) | > 25 | 6.25 (≈ 8.07 µM) | – | 200 | – | Non-Toxic | Non-Toxic | – | – | – | – | –
NCCCC[C@H](N)C(=O)N[C@@H](Cc1ccccc1)CN(CC(=O)NCc1cccc2ccccc12)C(=O)CC12CC3CC(CC(C3)C1)C2 | 6.12 (≈ 9.39 µM) | 6.25 (≈ 9.59 µM) | 6.25 (≈ 9.59 µM) | 12.5 (≈ 19.2 µM) | 12.5 (≈ 19.2 µM) | 12.5 (≈ 19.2 µM) | – | 225 | – | Non-Toxic | Non-Toxic | – | – | – | – | –
NCCCC[C@H](N)C(=O)N[C@@H](Cc1ccccc1)CN(CC(=O)N(Cc1ccccc1)Cc1ccccc1)C(=O)CC12CC3CC(CC(C3)C1)C2 | 25 (≈ 36.1 µM) | 6.25 (≈ 9.03 µM) | 6.25 (≈ 9.03 µM) | 6.25 (≈ 9.03 µM) | 12.5 (≈ 18.1 µM) | 6.25 (≈ 9.03 µM) | – | 180 | – | Non-Toxic | Non-Toxic | – | – | – | – | –
CC(C)(C)c1ccc(CNC(=O)CN(C[C@H](Cc2ccccc2)NC(=O)[C@@H](N)CCCCN)C(=O)CC23CC4CC(CC(C4)C2)C3)cc1 | 6.25 (≈ 9.5 µM) | 6.25 (≈ 9.5 µM) | 3.12 (≈ 4.74 µM) | 6.25 (≈ 9.5 µM) | 6.25 (≈ 9.5 µM) | 6.25 (≈ 9.5 µM) | – | 120 | – | Non-Toxic | Non-Toxic | – | – | – | – | –
NCCCC[C@H](N)C(=O)N[C@@H](Cc1ccccc1)CN(CC(=O)NCc1ccc(-c2ccccc2)cc1)C(=O)CC12CC3CC(CC(C3)C1)C2 | 12.5 (≈ 18.4 µM) | 6.25 (≈ 9.22 µM) | 6.25 (≈ 9.22 µM) | 6.25 (≈ 9.22 µM) | 12.5 (≈ 18.4 µM) | 6.25 (≈ 9.22 µM) | – | 160 | – | Non-Toxic | Non-Toxic | – | – | – | – | –
NCCCC[C@H](N)C(=O)N[C@@H](Cc1ccccc1)CN(CC(=O)NCc1ccc(C(F)(F)F)cc1)C(=O)CC12CC3CC(CC(C3)C1)C2 | 12.5 (≈ 18.7 µM) | 6.25 (≈ 9.33 µM) | 3.12 (≈ 4.66 µM) | 6.25 (≈ 9.33 µM) | 6.25 (≈ 9.33 µM) | 6.25 (≈ 9.33 µM) | – | 200 | – | Non-Toxic | Non-Toxic | – | – | – | – | –

Reference: ChEMBL document CHEMBL3853323, “Small Antimicrobial Agents Based on Acylated Reduced Amide Scaffold” (J Med Chem, 2016)
